Hits are enriched below; roughly 4.7% of the tested compounds scored in any of these assays.
MC4R antag cAMP: antagonists of human melanocortin 4 receptor (MC4R) | P32245 | MC4R-expressing cells, MTII-stimulated cAMP, LANCE TR-FRET | inhibition, % at 6.5 µM | 360,000 tested, 0.48% active | AID 540295;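 active = inhibition above its plate's cutoff, the mean of tested wells on that plate plus 3 SD, cut at about 29% in these data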;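 note: 0% = Melanotan II alone and 100% = Melanotan II plus saturating MCL0020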
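system = U2OS cells with stable human MC4R expression | also added = Melanotan II challenge after compound preincubation | dosing = one concentration, 6.5 µM nominal | incubation = compound 30 min, challenge 1 h, detection 1 h | measured by = TR-FRET with Eu-cAMP and labeled anti-cAMP, 671 nm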
GAA850 FXN act: increases GAA850 frataxin promoter reporter activity | 360,000 tested, 0.56% active | activation, % at 6 µM | HEK293 lucGAA850 FXN promoter luciferase reporter, 24 h; percent of 10 µM SAHA response;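 active = activation above the average of all compounds screened plus 3 SD, cutoff fixed separately per campaign, cut at about 7.5% in these data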;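 note: 0% = DMSO wells and 100% = 10 µM SAHA wells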
m5-HT2A agonist: mouse HTR2A agonism via beta-arrestin recruitment. P35363. CHO-K1 mHTR2A beta-arrestin complementation, luminescence; percent of 30 µM serotonin response. activation, % at 7.6 µM. 360,000 tested, 0.66% active. AID 624169;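 active = activation above a run cutoff, the mean activation of all tested compounds plus 3 SD, cut at about 14% in these data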;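 note: 0% = plate median of compound wells and 100% = 30 µM serotonin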
AHR activator: activates the human aryl hydrocarbon receptor | AHR-responsive luciferase reporter cells, luminescence | activation, % at 5 µM | 320,000 tested, 2.5% active | AID 2796; in the data active = activation above about 47%;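 note: 0% = vehicle wells and 100% = reference agonist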
MC4R ag barr: agonists of human melanocortin 4 receptor (MC4R) beta-arrestin; U2OS MC4R beta-arrestin complementation, luminescence; percent of melanotan II response, DMSO zero; activation, % at 8.9 µM; 360,000 tested, 0.98% active;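 active = activation above a per-plate cutoff, the mean activation of sample wells on that plate plus 3 SD, cut at about 8% in these data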
AHR act cf: confirmation of human aryl hydrocarbon receptor activators; shares compounds with AHR activator; human cells, AHR-responsive luciferase reporter, luminescence; activation, % at 9 µM; 2,300 tested, 87% active; in the data active = activation above about 49%;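 note: HepG2 hepatoma cells carrying a DRE-driven firefly luciferase reporter; 0% = vehicle wells and 100% = reference agonist wells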
PXR act counter: counter-screen for AHR activators: human PXR activators. shares compounds with AHR activator. cell-based PXR reporter, luciferase luminescence. activation, % at 11.6 µM. 2,300 tested, 88% active. AID 434939; in the data active = activation above about 11%;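 note: human hepatoma DPX-2 cells expressing full-length human PXR; 0% = DMSO and 100% = reference agonist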
Target sequence (O75469 whole entry, looked up): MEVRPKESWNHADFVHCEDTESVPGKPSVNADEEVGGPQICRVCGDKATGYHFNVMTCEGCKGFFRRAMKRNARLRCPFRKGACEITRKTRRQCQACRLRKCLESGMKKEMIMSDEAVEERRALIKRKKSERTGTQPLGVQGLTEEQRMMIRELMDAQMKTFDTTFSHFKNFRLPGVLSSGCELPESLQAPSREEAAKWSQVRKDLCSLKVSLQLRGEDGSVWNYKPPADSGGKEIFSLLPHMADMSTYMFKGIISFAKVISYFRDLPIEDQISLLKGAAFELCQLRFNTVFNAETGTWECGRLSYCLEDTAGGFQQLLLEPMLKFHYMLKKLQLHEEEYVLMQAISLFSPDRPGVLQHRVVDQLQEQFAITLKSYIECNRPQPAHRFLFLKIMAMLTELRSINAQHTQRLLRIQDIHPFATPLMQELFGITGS
The depositor's hits bear a star; . = no result given.

SMILES	MC4R antag cAMP	GAA850 FXN act	m5-HT2A agonist	AHR activator	MC4R ag barr	AHR act cf	PXR act counter
CN(C)c1nc(Oc2ccc(C(=O)OCC(=O)Nc3ccccc3)cc2)nc(N(C)C)n1	0	0	8	0	0	.	.
S=C(NCc1ccc2[nH]c3c(c2c1)CCCC3)Nc1ccccc1	0	-1	-7	112*	4	71*	36*
CC(C)OC(=O)N(C)C[C@@H]1OCc2cnnn2CCCC(=O)N([C@@H](C)CO)C[C@H]1C	1	-1	5	.	-1	.	.
Cn1ncc2c(Nc3ccc(Br)cc3)nc(Nc3ccc(Br)cc3)nc21	6	2	0	112*	0	104*	13*
CCN1C=C(C(=O)c2ccccc2)C(=O)CC1	19	-1	2	.	-2	.	.
O=[N+]([O-])c1cccc2ccc(/C=C/c3ccc(C(F)(F)F)cc3)nc12	-7	2	-3	82*	-2	96*	15*
CC(NC(=O)CN1c2cccc3cccc(c23)S1(=O)=O)c1ccc(S(N)(=O)=O)cc1 (stereo not given)	0	2	13	11	-5	.	.
N#Cc1ccc(NC(=O)Cn2cnc(S(=O)(=O)N3CCCC3)c2)cc1	1	2	7	-2	1	.	.
Cc1c(Cc2ccc3c(c2)OCO3)sc(NC(=O)c2cccc3ccccc23)c1C(N)=O	-19	-1	-3	103*	-2	60*	58*
Cc1ccc(-n2c(=O)[nH]cc(C(=O)Nc3ccc4c(c3)OCO4)c2=O)cc1C	-4	-1	-5	88*	-1	68*	.
Cc1ccc(-c2nc3cccnc3s2)cc1NS(=O)(=O)c1ccc2c(c1)CCCC2	7	-1	-3	93*	6	56*	154*
Clc1ccc(-c2nc3ncccn3c2Cl)cc1	7	13*	2	87*	-1	148*	55*
Clc1ccccc1/C=C/c1nc(-c2cccnc2)no1	3	7	-1	6	0	.	.
CC1(C(=O)Nc2cccc(-n3cnnn3)c2)Cc2ccccc2C(=O)O1 (stereo not given)	5	1	-3	3	-1	.	.
C/C(CC(=O)Nc1ccc(Cl)cc1Cl)=N\NC(N)=S	11	-2	-5	3	-2	.	.
COc1ccc(NC(=O)CSc2nc3c([nH]c4ccccc43)c(=O)n2C)c(OC)c1	5	1	1	22	-1	.	.
CNc1cc(C(=O)Nc2cccc(OCc3ccccc3)c2)ncn1	1	2	1	.	3	.	.
O=C(Nc1ccc(Cl)cc1)c1csc(Cc2ccccc2)n1	-5	1	-1	85*	-3	16	6
O=C(O)Cc1cccc(=O)c(O)c1C(=O)O	0	1	2	.	0	.	.
CC(C)(C)OC(=O)NCc1ccc(NC(=O)c2nc[nH]c2C(=O)NCCCCNC(=O)c2[nH]cnc2C(=O)Nc2ccc(CNC(=O)OC(C)(C)C)cc2)cc1	15	-2	2	-1	-1	.	.
COCc1cc(=O)[nH]c(Nc2nc3ccccc3o2)n1	-4	0	-6	130*	-1	74*	19*
NC(=O)c1c(NC(=O)c2ccc(F)cc2)sc2c1CCC2	4	4	1	174*	-1	100*	37*
O=C(Nc1ccccc1)c1nc[nH]c1C(=O)Nc1ccccc1F	12	-1	-2	.	3	.	.
O=C(CSCC(=O)Nc1nc(-c2ccc3c(c2)OCO3)cs1)Nc1nccs1	-1	-1	-2	100*	0	63*	27*
Cc1ccsc1/C=C/c1ccc2ccccc2n1	2	6	-4	42	-1	.	.
O=C(NN=C1CCCCC1)c1cc(-c2ccccc2)n[nH]1	0	1	0	121*	-1	44	17*
N/C(=N\OC(=O)c1ccc(Cl)cc1Cl)c1ccc(Cl)cc1	-4	-4	8	24	5	.	.

Screening data (PubChem BioAssay)
